Results from PMC4878416 (Diabetes, 2016).

Assays:
[1] = system: human β-cells; assay: EdU incorporation proliferation assay in dissociated human islet cells; assay type: cell-based
Outline: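 Human islets dissociated in Accutase (5,000 IEQ/mL, 37°C, 20 min), resuspended in CMRL complete medium and seeded at ~30,000 (96-well) or ~15,000 (384-well) cells per well. EdU was present throughout the 6-day treatment, including FK506 cotreatment. Cells were fixed (3% PFA), permeabilised (0.2% Triton X-100) and stained for C-peptide and DAPI. EdU+ β-cells were scored by automated imaging and manually; 4 wells, 9 fields each; mean ± SD; two-tailed t test vs DMSO.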

[2] = target: T1, tyrosine kinase TXK (Homo sapiens, UniProt P42681); assay: Human kinome profiling, TXK; assay type: biochemical; details: read-out: remaining activity TXK
T1 sequence (P42681 1-527): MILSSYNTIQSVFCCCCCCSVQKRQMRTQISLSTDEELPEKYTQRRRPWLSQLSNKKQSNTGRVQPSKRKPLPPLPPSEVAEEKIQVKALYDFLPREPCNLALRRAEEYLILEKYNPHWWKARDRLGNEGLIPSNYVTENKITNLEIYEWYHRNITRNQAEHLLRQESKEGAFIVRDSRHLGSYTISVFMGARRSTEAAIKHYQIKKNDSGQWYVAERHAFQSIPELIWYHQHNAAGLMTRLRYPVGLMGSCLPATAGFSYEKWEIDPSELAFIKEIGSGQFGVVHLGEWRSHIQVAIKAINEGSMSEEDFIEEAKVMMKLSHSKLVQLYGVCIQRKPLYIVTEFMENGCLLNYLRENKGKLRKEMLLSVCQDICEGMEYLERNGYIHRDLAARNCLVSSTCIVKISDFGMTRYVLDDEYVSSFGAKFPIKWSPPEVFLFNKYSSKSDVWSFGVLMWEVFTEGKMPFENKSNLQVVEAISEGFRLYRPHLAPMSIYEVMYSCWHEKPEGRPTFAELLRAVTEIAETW
Outline: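 Human kinases profiled by commercial providers under their standard protocols; ATP within 15 μmol/L of the apparent KM for each enzyme.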

[3] = target: adenosine kinase; details: read-out: IC50 adenosine kinase; cited from earlier work
[4] = system: human islet cells (all cell types); details: cited from earlier work
[5] = target: DYRK1A (Homo sapiens, UniProt Q13627); assay: Biochemical assay for DYRK1A activity using the purified catalytic domain
[6] = system: p27KIP phosphorylation (S10); assay: Western blot of p27KIP phosphorylation; assay type: cell-based, rat; details: INS-1E cells, 24 or 48 h, 10 μmol/L harmine or 0.5 μmol/L 5-IT
Outline: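 Cells were treated after overnight attachment and lysed in RIPA buffer. Western blots were probed for p27KIP S10 phosphorylation, with actin as loading control.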

SMILES: Nc1ncnc2nc(-c3ccc(N4CCOCC4)nc3)cc(-c3cccc(Br)c3)c12 [ABT-702, 4-amino-5-(3-bromophenyl)-7-(6-morpholinopyridin-3-yl)pyrido[2,3-d]pyrimidine]
- effect on EdU incorporation ([1]; tested up to 20 μmol/L, 6-day treatment): no effect
- remaining activity at 0.5 µM [2]: 60%
- IC50 [3]: 1.7 nM

SMILES: COC(=O)C1=C(C)NC(C)=C([N+](=O)[O-])C1c1ccccc1C(F)(F)F (stereo not shown) [Bay K8644]
- cellular proliferation in human islet cell culture [4]: induces nonspecific cellular proliferation

SMILES: C=CC[C@@H]1/C=C(\C)C[C@H](C)C[C@H](OC)[C@H]2O[C@@](O)(C(=O)C(=O)N3CCCC[C@H]3C(=O)O[C@H](/C(C)=C/[C@@H]3CC[C@@H](O)[C@H](OC)C3)[C@H](C)[C@@H](O)CC1=O)[C@H](C)C[C@@H]2OC [FK506]
- effect of cotreatment on 5-IT-induced EdU-positive β-cells ([1]; 1 μmol/L FK506 with 1 μmol/L 5-IT): completely blocked
- effect of cotreatment on harmine-induced EdU-positive β-cells ([1]; 1 μmol/L FK506 with 10 μmol/L harmine): completely blocked

SMILES: COc1ccc2c3c([nH]c2c1)C(C)=NCC3 [harmaline]
- effect on EdU incorporation versus vehicle ([1]; 6-day treatment): no effect
- activity toward DYRK1A [5]: no activity

SMILES: COc1ccc2c(c1)[nH]c1c(C)nccc12 [harmine]
- effect on EdU-positive cells ([1]; 5 and 10 μmol/L, 6-day treatment): dose-dependent increase
- p27KIP phosphorylation [6]: decrease
